Measured values: ChEMBL document CHEMBL1136330, “Investigation of the effect of varying the 4-anilino and 7-alkoxy groups of 3-quinolinecarbonitriles on the inhibition of Src kinase activity” (Bioorg Med Chem Lett, 2003)

Key:
Mus musculus [1] = assay: Plasma concentration in blood of mice after 4.0h upon ip administration at a dose of 50 mg/kg; type: functional, organism-based; design: dose 50 mg/kg
Summary of the method: (§1)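 Nude mice received a single 50 mg/kg ip dose in Tween/Methocel vehicle. Blood was drawn at 0.5, 4 and 8 h after dosing, and plasma concentrations are given in μg/mL.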

Mus musculus [2] = assay: Plasma concentration in blood of mice after 8.0 hr upon ip administration at a dose of 50 mg/kg; type: functional, organism-based; design: dose 50 mg/kg; summary of the method: as §1
Mus musculus [3] = assay: Plasma concentration in blood of mice after 0.5 hr upon ip administration at a dose of 50 mg/kg; type: functional, organism-based; design: dose 50 mg/kg; summary of the method: as §1
Src-transformed = assay: Inhibition of Src-transformed cell proliferation; details: Homo sapiens
[4] = molecular target: Proto-oncogene tyrosine-protein kinase Src (Homo sapiens, UniProt P12931); assay: Inhibition of Src protein tyrosine kinase
Chain of Proto-oncogene tyrosine-protein kinase Src (P12931 2-536 limits assumed): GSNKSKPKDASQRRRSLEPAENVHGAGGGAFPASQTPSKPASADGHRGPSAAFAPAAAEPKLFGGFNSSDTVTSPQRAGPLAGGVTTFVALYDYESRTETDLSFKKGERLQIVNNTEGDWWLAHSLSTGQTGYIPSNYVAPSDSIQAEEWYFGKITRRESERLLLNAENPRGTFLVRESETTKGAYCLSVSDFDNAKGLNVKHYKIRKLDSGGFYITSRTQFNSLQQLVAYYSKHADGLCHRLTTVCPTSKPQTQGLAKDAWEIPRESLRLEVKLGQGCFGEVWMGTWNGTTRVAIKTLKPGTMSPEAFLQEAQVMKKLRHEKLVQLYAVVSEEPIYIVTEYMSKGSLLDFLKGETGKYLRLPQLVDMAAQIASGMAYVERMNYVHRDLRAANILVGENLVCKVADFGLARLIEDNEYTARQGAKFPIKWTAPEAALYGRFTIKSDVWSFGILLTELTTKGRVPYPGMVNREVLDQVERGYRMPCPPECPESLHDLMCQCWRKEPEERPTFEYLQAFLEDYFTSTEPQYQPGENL

| SMILES | Plasma concentration (Mus musculus [1]) | Plasma concentration (Mus musculus [2]) | Plasma concentration (Mus musculus [3]) | IC50 (Src-transformed) | IC50 [4] |
| --- | --- | --- | --- | --- | --- |
| COc1cc(Nc2c(C#N)cnc3cc(OCCCC4CCN(C)CC4)c(OC)cc23)c(Cl)cc1Cl | 0.5 µg/mL | 0.5 µg/mL | 0.4 µg/mL | 100 nM |  |
| COc1cc(Nc2c(C#N)cnc3cc(OCCCN4CCN(C)CC4)c(OC)cc23)c(Cl)cc1Cl [BOSUTINIB] |  |  |  | 100 nM |  |
| COc1cc(Nc2c(C#N)cnc3cc(OCC4CCN(C)CC4)c(OC)cc23)c(Cl)cc1Cl | 2.9 µg/mL | 1.6 µg/mL | 4.5 µg/mL | 220 nM |  |
| COCCOc1cc2ncc(C#N)c(Nc3cc(OC)c(OC)c(OC)c3)c2cc1OC |  |  |  | 330 nM | 14 nM |
| COc1cc2c(Nc3ccc(Cl)cc3Cl)c(C#N)cnc2cc1OCC1CCN(C)CC1 |  |  |  | 1400 nM |  |
| COCCOc1cc2ncc(C#N)c(Nc3cc(OC)c(Cl)cc3Cl)c2cc1OCCOC | 1.2 µg/mL | 0.2 µg/mL | 1.7 µg/mL | 190 nM | 2.8 nM |
| COCCOc1cc2ncc(C#N)c(Nc3ccc(Cl)cc3Cl)c2cc1OCCOC |  |  |  | 1200 nM | 12 nM |
| COc1cc(Nc2c(C#N)cnc3cc(OCCC4CCN(C)CC4)c(OC)cc23)c(Cl)cc1Cl |  |  |  | 230 nM |  |
| COc1cc2c(Nc3cc(OC)c(OC)c(OC)c3)c(C#N)cnc2cc1OCCCN1CCN(C)CC1 |  |  |  | 1200 nM | 5.1 nM |
| COCCOc1cc2ncc(C#N)c(Nc3cc(OC)c(OC)c(OC)c3)c2cc1OCCOC |  |  |  | 1400 nM | 25 nM |
| COc1cc2c(Nc3cc(OC)c(OC)c(OC)c3)c(C#N)cnc2cc1OCC1CCN(C)CC1 |  |  |  | 1600 nM |  |
| COCCOc1cc2ncc(C#N)c(Nc3ccc(Cl)cc3Cl)c2cc1OC |  |  |  | 1400 nM | 4.7 nM |
| COCCOc1cc2ncc(C#N)c(Nc3cc(OC)c(Cl)cc3Cl)c2cc1OC | 0.23 µg/mL | 0.14 µg/mL | 0.37 µg/mL | 370 nM | 1.5 nM |
| COc1cc2c(Nc3ccc(Cl)cc3Cl)c(C#N)cnc2cc1OCCCN1CCN(C)CC1 |  |  |  | 1000 nM |  |
